Columns and labels:
Canis familiaris [1] = organism: Canis familiaris; experiment: Intrinsic activity was measured on the dog carotid artery.; type: functional, Canis lupus familiaris
Canis familiaris [2] = organism: Canis familiaris; experiment: Apparent affinity was measured on the dog carotid artery.; type: functional, Canis lupus familiaris
Cavia porcellus [3] = organism: Cavia porcellus; experiment: Relative affinity compared to substance P was measured in guinea pig ileum.; type: functional
How it was run: (§1)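 Guinea pig ileum (animals 200-400 g, both sexes) from animals killed by stunning and exsanguination. Concentration-response curves built by consecutive additions of drug to the bath.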

Cavia porcellus [4] = organism: Cavia porcellus; experiment: Intrinsic activity was measured on the guinea pig ileum.; type: functional; how it was run: as §1
Cavia porcellus [5] = organism: Cavia porcellus; experiment: Apparent affinity was measured on the guinea pig ileum.; type: functional; how it was run: as §1
Oryctolagus cuniculus [6] = organism: Oryctolagus cuniculus; experiment: Intrinsic activity was measured on the rabbit mesenteric vein.; type: functional
How it was run: (§2)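 Rabbit mesenteric vein from rabbits killed by stunning and exsanguination. Concentration-response curves built by consecutive drug additions to the bath fluid.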

Oryctolagus cuniculus [7] = organism: Oryctolagus cuniculus; experiment: Apparent affinity was measured on the rabbit mesenteric vein.; type: functional; how it was run: as §2
Oryctolagus cuniculus [8] = organism: Oryctolagus cuniculus; experiment: Relative affinity compared to substance P was measured in rabbit mesenteric vein.; type: functional; how it was run: as §2
Rattus norvegicus = experiment: Relative potency compared substance P - change in blood pressure in anesthetized rat.; type: functional
How it was run: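 Rats 200-250 g, anesthetized with urethane (1.4 g/kg, sc). Peptides injected into the jugular vein. Blood pressure recorded directly via a cannula in the right carotid artery with a mercury manometer on a kymograph-driven smoked drum.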

Canis familiaris [9] = organism: Canis familiaris; experiment: Relative affinity compared to substance P was measured in the dog carotid artery.; type: functional, Canis lupus familiaris

Compound	Alphax10E (Canis familiaris [1])	pD2 (Canis familiaris [2])	RA (Cavia porcellus [3])	Alphax10E (Cavia porcellus [4])	pD2 (Cavia porcellus [5])	Alphax10E (Oryctolagus cuniculus [6])	pD2 (Oryctolagus cuniculus [7])	RA (Oryctolagus cuniculus [8])	RP (Rattus norvegicus)	RA (Canis familiaris [9])
CSCC[C@H](NC(=O)[C@H](CC(C)C)NC(=O)CNC(=O)[C@H](Cc1ccccc1)NC(=O)[C@H](CC1CCCCC1)NC(=O)[C@H](CCC(N)=O)NC(=O)[C@H](CCC(N)=O)NC(=O)[C@@H]1CCCN1C(=O)[C@H](CCCCN)NC(=O)[C@@H]1CCCN1C(=O)[C@@H](N)CCCN=C(N)N)C(N)=O	1	8.8	20	1	8.08	0.8	6.66	13.2	21	6.4
CC[C@H](C)[C@H](NC(=O)[C@H](Cc1ccccc1)NC(=O)[C@H](CCC(N)=O)NC(=O)[C@H](CCC(N)=O)NC(=O)[C@@H]1CCCN1C(=O)[C@H](CCCCN)NC(=O)[C@@H]1CCCN1C(=O)[C@@H](N)CCCN=C(N)N)C(=O)NCC(=O)N[C@@H](CC(C)C)C(=O)N[C@@H](CCSC)C(N)=O	–	–	100	1	8.78	1	7.55	100	100	–
CSCC[C@H](NC(=O)[C@H](CC(C)C)NC(=O)CNC(=O)[C@H](CC1CCCCC1)NC(=O)[C@H](Cc1ccccc1)NC(=O)[C@H](CCC(N)=O)NC(=O)[C@H](CCC(N)=O)NC(=O)[C@@H]1CCCN1C(=O)[C@H](CCCCN)NC(=O)[C@@H]1CCCN1C(=O)[C@@H](N)CCCN=C(N)N)C(N)=O	–	–	100	1	8.78	1	7.55	100	100	–
CSCC[C@H](NC(=O)[C@H](CC(C)C)NC(=O)[C@@H](Cc1ccccc1)NC(=O)[C@@H](CC(C)C)NC(=O)[C@H](Cc1ccccc1)NC(=O)[C@H](CCC(N)=O)NC(=O)[C@H](CCC(N)=O)NC(=O)[C@@H]1CCCN1C(=O)[C@H](CCCCN)NC(=O)[C@@H]1CCCN1C(=O)[C@@H](N)CCCN=C(N)N)C(N)=O	1	7.89	1.2	–	6.83	–	–	<0.01	1.3	0.8
CSCC[C@H](NC(=O)[C@H](CC(C)C)NC(=O)CNC(=O)[C@@H](Cc1c[nH]c2ccccc12)NC(=O)[C@H](Cc1ccccc1)NC(=O)[C@H](CCC(N)=O)NC(=O)[C@H](CCC(N)=O)NC(=O)[C@@H]1CCCN1C(=O)[C@H](CCCCN)NC(=O)[C@@H]1CCCN1C(=O)[C@@H](N)CCCN=C(N)N)C(N)=O	1	7.12	0.8	1	6.68	–	4.92	0.3	0.8	0.2
COc1ccc(C[C@H](NC(=O)[C@H](CCC(N)=O)NC(=O)[C@H](CCC(N)=O)NC(=O)[C@@H]2CCCN2C(=O)[C@H](CCCCN)NC(=O)[C@@H]2CCCN2C(=O)[C@@H](N)CCCN=C(N)N)C(=O)N[C@@H](Cc2ccccc2)C(=O)NCC(=O)N[C@@H](CC(C)C)C(=O)N[C@@H](CCSC)C(N)=O)cc1	–	–	31	1	8.27	0.8	6.87	20.5	31	–
CSCC[C@H](NC(=O)[C@H](CC(C)C)NC(=O)CNC(=O)[C@H](Cc1ccccc1)NC(=O)[C@H](CC(C)C)NC(=O)[C@H](CCC(N)=O)NC(=O)[C@H](CCC(N)=O)NC(=O)[C@@H]1CCCN1C(=O)[C@H](CCCCN)NC(=O)[C@@H]1CCCN1C(=O)[C@@H](N)CCCN=C(N)N)C(N)=O	1	7.64	2.3	1	7.15	–	5.66	1.3	0.8	0.4
COc1ccc(C[C@H](NC(=O)[C@H](Cc2ccccc2)NC(=O)[C@H](CCC(N)=O)NC(=O)[C@H](CCC(N)=O)NC(=O)[C@@H]2CCCN2C(=O)[C@H](CCCCN)NC(=O)[C@@H]2CCCN2C(=O)[C@@H](N)CCCN=C(N)N)C(=O)NCC(=O)N[C@@H](CC(C)C)C(=O)N[C@@H](CCSC)C(N)=O)cc1	1	9.98	100	1	8.78	1	7.55	100	100	95
CSCC[C@H](NC(=O)[C@H](CC(C)C)NC(=O)[C@@H](CC(C)C)NC(=O)[C@H](Cc1ccccc1)NC(=O)[C@H](Cc1ccccc1)NC(=O)[C@H](CCC(N)=O)NC(=O)[C@H](CCC(N)=O)NC(=O)[C@@H]1CCCN1C(=O)[C@H](CCCCN)NC(=O)[C@@H]1CCCN1C(=O)[C@@H](N)CCCN=C(N)N)C(N)=O	1	7.49	2.7	1	7.21	–	5.11	0.4	0.7	0.3
CSCC[C@H](NC(=O)[C@H](CC(C)C)NC(=O)CNC(=O)[C@H](Cc1ccccc1)NC(=O)[C@H](Cc1c[nH]c2ccccc12)NC(=O)[C@H](CCC(N)=O)NC(=O)[C@H](CCC(N)=O)NC(=O)[C@@H]1CCCN1C(=O)[C@H](CCCCN)NC(=O)[C@@H]1CCCN1C(=O)[C@@H](N)CCCN=C(N)N)C(N)=O	1	9.56	39.7	1	8.38	–	6.55	10	51	37.1
CSCC[C@H](NC(=O)[C@H](Cc1ccccc1)NC(=O)CNC(=O)[C@@H](C)NC(=O)[C@H](Cc1ccccc1)NC(=O)[C@H](CCC(N)=O)NC(=O)[C@H](CCC(N)=O)NC(=O)[C@@H]1CCCN1C(=O)[C@H](CCCCN)NC(=O)[C@@H]1CCCN1C(=O)[C@@H](N)CCCN=C(N)N)C(N)=O	1	8.15	<0.01	–	4.73	–	–	<0.1	0.09	1.4
CSCC[C@H](NC(=O)[C@H](CC(C)C)NC(=O)CNC(=O)[C@H](Cc1ccccc1)NC(=O)[C@@H](Cc1c[nH]c2ccccc12)NC(=O)[C@H](CCC(N)=O)NC(=O)[C@H](CCC(N)=O)NC(=O)[C@@H]1CCCN1C(=O)[C@H](CCCCN)NC(=O)[C@@H]1CCCN1C(=O)[C@@H](N)CCCN=C(N)N)C(N)=O	1	7.33	0.2	1	5.9	–	–	<0.1	0.2	0.2
CSCC[C@H](NC(=O)[C@H](CC(C)C)NC(=O)CNC(=O)[C@H](CC(C)C)NC(=O)[C@H](Cc1ccccc1)NC(=O)[C@H](CCC(N)=O)NC(=O)[C@H](CCC(N)=O)NC(=O)[C@@H]1CCCN1C(=O)[C@H](CCCCN)NC(=O)[C@@H]1CCCN1C(=O)[C@@H](N)CCCN=C(N)N)C(N)=O	1	9.81	68	1	8.61	0.8	6.92	23.6	70	64
H-RPKPQQFGGFM-NH2	1	7.33	<0.1	–	5.31	–	–	<0.1	0.07	0.2
H-RPKPQQLLGLM-NH2	1	6.38	<0.1	–	5.29	–	–	<0.01	0.2	<0.1
